We go through ten molecules from ChEMBL document CHEMBL4725285, “Amides as bioisosteres of triazole-based geranylgeranyl diphosphate synthase inhibitors” (Bioorg Med Chem, 2020).

Structures are written as SMILES. pIC50: −log10 of the molar value. Activity calls are given as the source filed them. The rule behind the calls is not given here.

Experiment [1] deals with T1, Geranylgeranyl pyrophosphate synthase (Homo sapiens) (UniProt O95749).
T1 sequence (whole entry): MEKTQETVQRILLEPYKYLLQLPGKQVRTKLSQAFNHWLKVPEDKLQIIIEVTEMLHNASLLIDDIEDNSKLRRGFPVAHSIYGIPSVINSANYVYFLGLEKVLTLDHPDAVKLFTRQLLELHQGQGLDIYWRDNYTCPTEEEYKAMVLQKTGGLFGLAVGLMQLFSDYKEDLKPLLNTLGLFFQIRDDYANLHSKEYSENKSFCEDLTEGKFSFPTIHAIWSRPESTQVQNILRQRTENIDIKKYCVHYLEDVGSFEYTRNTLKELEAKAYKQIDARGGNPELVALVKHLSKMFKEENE
The experiment is described as follows: Inhibition of GGDPS in human RPMI-8226 cells assessed as lowest effective concentration required to show unmodified Rap1a band after 48 hrs by immunoblot analysis. It is filed as cell-based. In outline:
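RPMI-8226 myeloma cells exposed to drugs for 48 hrs, with lovastatin as positive control. Lysate protein quantified by BCA. Equal amounts run on SDS-PAGE, blotted to PVDF, and probed for H-Ras, Rap1a (antibody recognises only unmodified protein) and β-tubulin as loading control. Detection by HRP secondary antibodies and ECL.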
(In general: A western blot detects proteins with antibodies after separation by electrophoresis.)

The target in experiment [2] is T1, Geranylgeranyl pyrophosphate synthase (Homo sapiens). The experiment is described as follows: Inhibition of GGDPS in human RPMI-8226 cells assessed as lowest effective concentration required for increase in intracellular lambda chain level after 48 hrs by ELISA. In kind it is cell-based. On the technique in general: An ELISA detects its analyte on a solid surface through an enzyme-linked reagent.

Experiment [3] deals with T2, Geranylgeranyl pyrophosphate synthase (Homo sapiens, UniProt O95749).
T2 sequence (O95749 whole entry): T1 sequence (whole entry)
Briefly: Inhibition of recombinant GGDPS (unknown origin) using [14C] IPP and FPP as substrate preincubated for 10 mins followed by substrate addition and measured after 30 min by liquid scintillation counting method. In outline: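 Recombinant GGDPS used, run by a previously described method. Each compound tested in duplicate at multiple concentrations across three independent experiments. IC50 derived from concentration-response curves.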

Experiment [4] concerns the target T3, Farnesyl pyrophosphate synthase (Homo sapiens, UniProt P14324).
T3 sequence (P14324 whole entry): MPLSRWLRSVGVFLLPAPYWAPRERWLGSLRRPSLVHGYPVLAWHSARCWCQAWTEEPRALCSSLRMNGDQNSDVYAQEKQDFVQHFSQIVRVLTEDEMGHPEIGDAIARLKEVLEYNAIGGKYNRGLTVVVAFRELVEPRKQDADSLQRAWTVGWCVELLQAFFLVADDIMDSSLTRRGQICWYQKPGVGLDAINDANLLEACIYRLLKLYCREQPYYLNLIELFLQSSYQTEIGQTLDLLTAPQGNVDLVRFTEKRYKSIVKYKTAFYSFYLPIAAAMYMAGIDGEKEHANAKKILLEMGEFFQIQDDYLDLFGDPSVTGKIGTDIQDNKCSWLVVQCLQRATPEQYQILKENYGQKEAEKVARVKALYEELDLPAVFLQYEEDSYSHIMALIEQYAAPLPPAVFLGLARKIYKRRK
Briefly: Inhibition of recombinant FDPS (unknown origin) using [14C] IPP and GPP as substrate preincubated for 10 mins followed by substrate addition and measured after 30 min by liquid scintillation counting method.

The species entered for another experiment is Homo sapiens. Briefly: Selectivity ratio of IC50 for FDPS (unknown origin) to IC50 for GGDPS (unknown origin).
The species entered for experiment [5] is Rattus norvegicus. Briefly: Inhibition of recombinant rat FTase expressed in Escherichia coli using dansyl-GCVLS peptide and farnesyl pyrophosphate as substrate at 100 uM after 1 hr by fluorescence microplate reader analysis relative to control. In short, it runs like this: (§1)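 Recombinant FTase and GGTase I assayed with dansyl-GCVLS and dansyl-GCVLL peptides by a modified Temple et al. method. Fluorescence change followed over time on a microplate reader. Duplicates at multiple concentrations, up to 100 μM, in three independent experiments. IC50 taken from concentration-response curves.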

The species named for experiment [6] is Rattus norvegicus. The experiment is described as follows: Inhibition of recombinant rat GGtase-1 expressed in Escherichia coli using dansyl-GCVLS and geranylgeranyl pyrophosphate as substrate at 100 uM after 2 hrs by fluorescence microplate reader analysis relative to control. In outline: as §1
Experiment [7] is filed under the species Rattus norvegicus. The experiment is described as follows: Inhibition of recombinant rat GGtase-1 expressed in Escherichia coli using dansyl-GCVLS and geranylgeranyl pyrophosphate as substrate after 2 hrs by fluorescence microplate reader analysis. In short, it runs like this: as §1

As to `CC(C)=CCC/C(C)=C/C(=O)NCCC(P(=O)(O)O)P(=O)(O)O` (mixture of isomers), the LED in experiment [1] and in experiment [2] was 10 µM in each case.

As for `CC(C)=CCC[C@H](C)CC(=O)NCCC(P(=O)(O)O)P(=O)(O)O`, the figures for the pIC50 in experiment [3] and in experiment [4] were 5.27 and 4.56, respectively. The Ratio IC50 in the experiment filed under Homo sapiens was 5.1. The LED in experiment [1] and in experiment [2] was 50 µM throughout. Also, the inhibition result in the experiment filed under Rattus norvegicus [5] and in the experiment filed under Rattus norvegicus [6] was “inactive” in each case.

On to `CC(C)=CCC/C(C)=C\CCn1cc(CC(P(=O)(O)O)P(=O)(O)O)nn1`, for which the pIC50 (usually the IC50 on a negative log10 scale, so that one unit is a factor of ten) in experiment [4] is 4.48. Besides, in the experiment listed under Homo sapiens, the Ratio IC50 was 445. Further, the LED in experiment [1] and in experiment [2] was 0.03 µM each time.

On to `CC(C)=CCC/C(C)=C/C(=O)NCCC(P(=O)(O)O)P(=O)(O)O`, for which the LED in experiment [1] and in experiment [2] was 5 µM each time. In addition, in the experiment listed under Rattus norvegicus [7], the inhibition – broadly, the relative decrease from the control value, in per cent – is “inactive”.

In the case of `CC(C)=CCC/C(C)=C\CCC(=O)NCCC(P(=O)(O)O)P(=O)(O)O`, the pIC50 in experiment [3] was 5.96; in experiment [4], 4.50. Further, the Ratio IC50 in the experiment listed under Homo sapiens was determined as 28.8. For the same molecule, the LED in experiment [1] and in experiment [2] was 0.5 µM each time. For the same molecule, the inhibition entry in the experiment listed under Rattus norvegicus [5] and in the experiment listed under Rattus norvegicus [6] was “inactive” throughout.

On to `CC(C)=CCC/C(C)=C\C(=O)NCCC(P(=O)(O)O)P(=O)(O)O`, for which the LED in experiment [1] and in experiment [2] was 50 µM throughout. In addition, the inhibition in the experiment filed under Rattus norvegicus [5] is below 30%.

On to `CC(C)=CCC[C@@H](C)CC(=O)NCCC(P(=O)(O)O)P(=O)(O)O`, for which the pIC50 is 5.47 in experiment [3] and 4.31 in experiment [4]. For the same molecule, the Ratio IC50 in the experiment filed under Homo sapiens was 14.3. Besides, the LED in experiment [1] and in experiment [2] was 5 µM in each case. In addition, the inhibition entry in the experiment listed under Rattus norvegicus [5] and in the experiment listed under Rattus norvegicus [6] was “inactive” each time.

Consider `CC(C)=CCC/C(C)=C\CC(=O)NCCC(P(=O)(O)O)P(=O)(O)O`, for which the pIC50 in experiment [3] was 5.43; in experiment [4] it was 5.11. Further, the Ratio IC50 in the experiment filed under Homo sapiens came to 2.1. Also, the LED in experiment [1] and in experiment [2] was 5 µM each time. For the same molecule, the inhibition entry in the experiment listed under Rattus norvegicus [5] and in the experiment listed under Rattus norvegicus [6] was “inactive” each time.

As to `CC(C)=CCCC(=O)NCCC(P(=O)(O)O)P(=O)(O)O`, the pIC50 in experiment [3] was 4.84; in experiment [4], 4.35. The Ratio IC50 in the experiment filed under Homo sapiens was 3.1. Moreover, the LED in experiment [1] and in experiment [2] was 50 µM each time.

Regarding `CC(C)=CCC/C(C)=C/CCC(=O)NCCC(P(=O)(O)O)P(=O)(O)O`, the pIC50 in experiment [3] is 6.10; in experiment [4], 4.84. Further, the Ratio IC50 in the experiment listed under Homo sapiens came to 17.9. Besides, the LED in experiment [1] and in experiment [2] was 1 µM each time. Besides, the inhibition entry in the experiment listed under Rattus norvegicus [5] and in the experiment listed under Rattus norvegicus [6] was “inactive” throughout.
